1 compound from ChEMBL document CHEMBL4706728, “Discovery of a Highly Selective and Potent TRPC3 Inhibitor with High Metabolic Stability and Low Toxicity” (ACS Med Chem Lett, 2021) can be followed below.

The source made the active and inactive calls. The rule behind the calls is not given here.

Series [1] can be described thus: Toxicity in NSG/ICR mouse assessed as survival at 200 mg/kg, ip administered once daily for 5 days. The class given is organism-based. As to conditions: in vivo, 200 mg/kg, 120 h, dose 200 mg/kg/day, time 5 day. In a few lines:
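Mice (n = 5 per group) dosed at 200 mg/kg by intraperitoneal injection once daily for 5 consecutive days. Survival monitored. Body weight expressed as mean percent change ± SD relative to weight at the start of treatment (day 0), with 15% weight loss as the reference line.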

Series [2] addresses T1, Short transient receptor potential channel 3 (Homo sapiens, UniProt Q13507).
T1 sequence (Q13507 whole entry): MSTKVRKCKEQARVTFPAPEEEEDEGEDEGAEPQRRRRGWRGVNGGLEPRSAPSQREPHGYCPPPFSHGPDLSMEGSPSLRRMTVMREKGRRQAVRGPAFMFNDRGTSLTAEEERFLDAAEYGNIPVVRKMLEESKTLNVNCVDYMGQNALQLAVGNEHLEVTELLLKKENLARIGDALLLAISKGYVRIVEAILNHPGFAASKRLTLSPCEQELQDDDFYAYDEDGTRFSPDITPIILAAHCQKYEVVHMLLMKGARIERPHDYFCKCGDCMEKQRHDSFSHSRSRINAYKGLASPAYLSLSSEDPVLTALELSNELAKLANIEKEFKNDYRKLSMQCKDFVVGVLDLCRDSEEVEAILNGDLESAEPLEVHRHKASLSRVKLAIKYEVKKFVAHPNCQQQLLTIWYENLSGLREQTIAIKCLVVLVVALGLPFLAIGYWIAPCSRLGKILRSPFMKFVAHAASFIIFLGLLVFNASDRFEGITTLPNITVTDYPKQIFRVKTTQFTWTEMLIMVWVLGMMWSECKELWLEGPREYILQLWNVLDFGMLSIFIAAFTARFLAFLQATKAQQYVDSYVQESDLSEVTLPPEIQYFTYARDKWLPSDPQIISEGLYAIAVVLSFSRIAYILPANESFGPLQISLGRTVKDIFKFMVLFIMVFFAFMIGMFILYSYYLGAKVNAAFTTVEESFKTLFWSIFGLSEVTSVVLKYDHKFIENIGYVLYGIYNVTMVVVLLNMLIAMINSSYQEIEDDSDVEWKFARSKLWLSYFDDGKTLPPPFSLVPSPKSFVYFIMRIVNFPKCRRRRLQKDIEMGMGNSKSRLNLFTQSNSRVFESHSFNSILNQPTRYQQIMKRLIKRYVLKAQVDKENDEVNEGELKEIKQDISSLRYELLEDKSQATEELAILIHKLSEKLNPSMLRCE
The experiment in a line: Inhibition of human TRPC3 expressed in HEK293 cells assessed as inhibition of GSK170-induced current in presence of 2 mM extracellular calcium by whole cell patch-clamp method. The class given is cell-based. In short, it runs like this:
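hTRPC3 in HEK293 cells, whole-cell patch clamp with 2 mM extracellular Ca2+. Currents elicited by 1 μM GSK1702934A and challenged with a range of inhibitor concentrations by perfusion. Each concentration tested on separate cells and normalized to the cell's maximum amplitude. Dose–response curve built from the data; mean ± SD.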

The nature of series [3]: Metabolic stability in human liver microsomes assessed as half life at […] measured up to 240 mins in presence of NADPH regeneration system by LC-MS analysis. The class given is ADME, Microsome.
Series [4] addresses Transient receptor potential cation channel subfamily V member 1 (Rattus norvegicus) (UniProt O35433). The experiment in a line: Inhibition of rat TRPV1 expressed in HEK293 cells assessed as inhibition of capsaicin-induced current at 10 uM by whole cell patch-clamp method. Format: cell-based. In a few lines:
(§1)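 TRP channels overexpressed in HEK293 cells (hTRPA1, rTRPV1, rTRPV4, mouse TRPC6, hTRPC7, hTRPM8). Whole-cell patch clamp with Ca2+-free solutions to avoid desensitization. Channels fully activated with high concentrations of their agonists (AITC for TRPA1, capsaicin for TRPV1, GSK1016790A for TRPV4), then 10 μM test compound perfused with agonist. Result expressed as percentage of peak current blocked; mean ± SD.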

Series [5] can be described thus: Binding affinity to human His8-MBP-TRPC3b I395V mutant expressed in baculovirus infected Sf9 cells incubated for 1 hr by LC-MS analysis. In a few lines: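 Purified hTRPC3 protein incubated with compound for 1 h. Free compound removed by repeated size-exclusion chromatography. Methanol added to denature the protein and extract bound compound, which is detected by LC-MS against a prepared control. MS data collected from 2.5 min onward to keep buffer salts out.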

Series [6] is described as follows: Metabolic stability in rat liver microsomes assessed as half life at […] measured up to 240 mins in presence of NADPH regeneration system by LC-MS analysis. The class given is ADME, Microsome.
Series [7] addresses T2, Short transient receptor potential channel 7 (Homo sapiens) (UniProt Q9HCX4).
T2 sequence (whole entry): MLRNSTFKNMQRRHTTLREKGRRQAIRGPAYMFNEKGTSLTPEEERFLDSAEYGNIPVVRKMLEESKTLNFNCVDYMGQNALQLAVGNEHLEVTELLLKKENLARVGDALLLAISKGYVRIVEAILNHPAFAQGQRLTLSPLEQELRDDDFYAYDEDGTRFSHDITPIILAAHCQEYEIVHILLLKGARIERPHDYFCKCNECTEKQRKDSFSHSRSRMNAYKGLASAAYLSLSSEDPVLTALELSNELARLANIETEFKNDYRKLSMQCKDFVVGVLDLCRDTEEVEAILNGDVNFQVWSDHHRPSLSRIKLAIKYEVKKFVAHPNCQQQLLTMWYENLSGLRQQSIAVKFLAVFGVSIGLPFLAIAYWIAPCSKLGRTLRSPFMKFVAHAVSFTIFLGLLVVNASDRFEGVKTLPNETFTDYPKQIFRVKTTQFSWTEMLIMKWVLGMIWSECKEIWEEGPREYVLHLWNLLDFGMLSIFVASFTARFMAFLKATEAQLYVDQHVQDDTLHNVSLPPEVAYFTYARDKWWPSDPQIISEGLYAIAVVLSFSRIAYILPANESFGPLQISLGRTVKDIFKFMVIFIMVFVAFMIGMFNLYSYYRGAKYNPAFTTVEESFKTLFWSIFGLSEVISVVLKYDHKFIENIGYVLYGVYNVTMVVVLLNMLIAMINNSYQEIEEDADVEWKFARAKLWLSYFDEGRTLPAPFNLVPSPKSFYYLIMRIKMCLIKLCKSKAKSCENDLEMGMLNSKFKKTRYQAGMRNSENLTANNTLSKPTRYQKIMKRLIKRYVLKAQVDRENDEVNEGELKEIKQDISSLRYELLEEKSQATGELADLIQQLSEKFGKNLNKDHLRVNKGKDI
Kind of series: Inhibition of human TRPC7 expressed in HEK293 cells assessed as inhibition of GSK170-induced current at 10 uM by whole cell patch-clamp method. Format: cell-based. In a few lines: as §1

Transient receptor potential cation channel subfamily V member 1 (Rattus norvegicus), sequence (O35433 whole entry, the tested form may be a part): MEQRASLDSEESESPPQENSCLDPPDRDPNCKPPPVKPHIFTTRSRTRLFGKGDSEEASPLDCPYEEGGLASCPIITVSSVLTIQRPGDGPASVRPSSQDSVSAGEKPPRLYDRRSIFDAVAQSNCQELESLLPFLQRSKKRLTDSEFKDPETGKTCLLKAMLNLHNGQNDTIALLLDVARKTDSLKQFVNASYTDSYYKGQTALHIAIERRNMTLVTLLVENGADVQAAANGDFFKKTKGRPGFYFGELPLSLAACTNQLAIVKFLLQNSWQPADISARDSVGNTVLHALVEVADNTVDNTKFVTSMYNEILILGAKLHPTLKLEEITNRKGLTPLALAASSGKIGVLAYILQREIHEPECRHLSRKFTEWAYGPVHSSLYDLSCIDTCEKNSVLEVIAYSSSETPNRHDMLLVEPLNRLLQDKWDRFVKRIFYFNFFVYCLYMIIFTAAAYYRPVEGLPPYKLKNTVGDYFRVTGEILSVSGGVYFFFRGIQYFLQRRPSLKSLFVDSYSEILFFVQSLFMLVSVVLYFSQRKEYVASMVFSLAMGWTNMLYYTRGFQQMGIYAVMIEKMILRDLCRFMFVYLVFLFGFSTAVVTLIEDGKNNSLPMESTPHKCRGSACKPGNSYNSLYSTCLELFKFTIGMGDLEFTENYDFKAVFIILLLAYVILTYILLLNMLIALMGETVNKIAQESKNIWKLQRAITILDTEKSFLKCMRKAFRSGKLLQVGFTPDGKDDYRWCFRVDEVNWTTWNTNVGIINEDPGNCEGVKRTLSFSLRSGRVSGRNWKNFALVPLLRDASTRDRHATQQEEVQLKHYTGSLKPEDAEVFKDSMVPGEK

Consider `CCNC(=O)c1cnn(-c2ccc(-n3ccc(Cl)c(Cl)c3=O)cc2)c1C(F)(F)F`, for which the Activity entry in series [1] is listed as “Non-Toxic”. In addition, the IC50 in series [2] is 0.43 µM. For the same compound, the half-life in series [3] and in series [6] was greater than 4 h in each case. Further, the inhibition result in series [4] is “inactive”. Also, the result in series [5] was Active. Besides, the inhibition in series [7] turned out to be 26%.
